Converted amounts (≈) assume the structure as drawn.

The test system of the assay is Mycobacterium tuberculosis. The experiment in a line: Antitubercular activity against rifampicin-resistant Mycobacterium tuberculosis assessed as growth inhibition after 2 to 3 weeks by broth microdilution method. Type of assay: functional. The method, boiled down: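 Primary screen of all compounds against H37Rv at a single concentration in triplicate by microplate dilution. Actives then went to MIC determination by broth microdilution against H37Rv, rifampicin-resistant and XDR-1 isolates. Plates incubated 2–3 weeks at 37 °C in a CO2 incubator. MIC read visually as absence of growth turbidity. Rifampicin and linezolid served as reference drugs.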
Consider `Cc1c(CN2CCN(c3ccc(N4C[C@H](Cn5cc(-c6ccccn6)nn5)OC4=O)cc3F)CC2)cc(-c2ccc(F)cc2F)n1-c1ccc(F)cc1`, for which the MIC is 8 µg/mL (≈ 11.1 µM). The result for `Cc1cccc(-c2cn(C[C@H]3CN(c4ccc(N5CCN(Cc6cc(-c7ccccc7C)n(-c7ccc(F)cc7)c6C)CC5)c(F)c4)C(=O)O3)nn2)c1` reads more than 16 µg/mL; that for `Cc1ccc(-c2cc(CN3CCN(c4ccc(N5C[C@H](Cn6cc(-c7ccccc7)nn6)OC5=O)cc4F)CC3)c(C)n2-c2ccc(Cl)c(Cl)c2)cc1`, more than 16 µg/mL; that for `Cc1c(CN2CCN(c3ccc(N4C[C@H](Cn5cc(-c6cncn6C)nn5)OC4=O)cc3F)CC2)cc(-c2ccc(C(C)C)cc2)n1-c1ccc(F)cc1F`, 8 µg/mL (≈ 10.7 µM).

As for `CC(=O)NC[C@H]1CN(c2ccc(N3CCN(Cc4cc(-c5cccc(Cl)c5)n(-c5ccccc5F)c4C)CC3)c(F)c2)C(=O)O1`, the MIC was 8 µg/mL (≈ 12.6 µM). In the case of `Cc1ccc(-c2cc(CN3CCN(c4ccc(N5C[C@H](Cn6cc(-c7ccccn7)nn6)OC5=O)cc4F)CC3)c(C)n2-c2ccc(Cl)c(Cl)c2)cc1`, the MIC stood at 4 µg/mL (≈ 5.32 µM). Turning to `Cc1c(CN2CCN(c3ccc(N4C[C@H](Cn5cc(-c6cncn6C)nn5)OC4=O)cc3F)CC2)cc(-c2ccc(F)cc2F)n1-c1ccc(F)cc1`, the MIC is 8 µg/mL (≈ 11 µM). On to `Cc1c(CN2CCN(c3ccc(N4C[C@H](Cn5cc(-c6ccccc6)nn5)OC4=O)cc3F)CC2)cc(-c2ccc(Cl)c(F)c2)n1-c1ccc(OC(F)(F)F)cc1`, for which the MIC is more than 16 µg/mL. With `Cc1c(CN2CCN(c3ccc(N4C[C@H](Cn5cc(-c6ccccc6)nn5)OC4=O)cc3F)CC2)cc(-c2cccc(Cl)c2)n1-c1ccccc1F`, the MIC was more than 16 µg/mL. The result for `CC(=O)NC[C@H]1CN(c2ccc(N3CCN(Cc4cc(-c5ccc(C(C)C)cc5)n(-c5ccc(F)cc5F)c4C)CC3)c(F)c2)C(=O)O1` reads 4 µg/mL (≈ 6.06 µM); that for `Cc1ccccc1-c1cc(CN2CCN(c3ccc(N4C[C@H](Cn5cc(-c6ccccn6)nn5)OC4=O)cc3F)CC2)c(C)n1-c1ccc(F)c(F)c1`, 4 µg/mL (≈ 5.56 µM); that for `Cc1c(CN2CCN(c3ccc(N4C[C@H](Cn5cc(-c6ccccc6)nn5)OC4=O)cc3F)CC2)cc(-c2ccc(F)cc2F)n1-c1cc(F)ccc1Br`, more than 16 µg/mL. To `Cc1ccccc1-c1cc(CN2CCN(c3ccc(N4C[C@H](Cn5cc(-c6cncn6C)nn5)OC4=O)cc3F)CC2)c(C)n1-c1ccc(F)cc1` belongs 4 µg/mL (≈ 5.68 µM). The result for `CC(=O)NC[C@H]1CN(c2ccc(N3CCOCC3)c(F)c2)C(=O)O1` [LINEZOLID] reads 2 µg/mL (≈ 5.93 µM); that for `Cc1c(CN2CCN(c3ccc(N4C[C@H](Cn5cc(-c6ccccn6)nn5)OC4=O)cc3F)CC2)cc(-c2ccc(Cl)c(F)c2)n1-c1ccc(OC(F)(F)F)cc1`, 4 µg/mL (≈ 4.97 µM); that for `CC(=O)NC[C@H]1CN(c2ccc(N3CCN(Cc4cc(-c5ccc(F)cc5F)n(-c5cc(F)ccc5Br)c4C)CC3)c(F)c2)C(=O)O1`, 8 µg/mL (≈ 11.2 µM). Regarding `Cc1ccccc1-c1cc(CN2CCN(c3ccc(N4C[C@H](Cn5cc(-c6cncn6C)nn5)OC4=O)cc3F)CC2)c(C)n1-c1ccc(F)c(F)c1`, the MIC was determined as 8 µg/mL (≈ 11.1 µM). As for `CO[C@H]1/C=C/O[C@@]2(C)Oc3c(C)c(O)c4c(O)c(c(/C=N/N5CCN(C)CC5)c(O)c4c3C2=O)NC(=O)/C(C)=C\C=C\[C@H](C)[C@H](O)[C@@H](C)[C@@H](O)[C@@H](C)[C@H](OC(C)=O)[C@@H]1C` [RIFAMPIN], the MIC is more than 128 µg/mL.
